Results taken from ChEMBL document CHEMBL1128506, “Synthesis and dopaminergic activity of pyridine analogs of 5-hydroxy-2-(di-n-propylamino)tetralin” (J Med Chem, 1995).

How the values were obtained:
[1] = biological target: T1, D(2) dopamine receptor (Homo sapiens, UniProt P14416); assay: In vitro binding affinity is the ability to displace [3H]N-0437 from human Dopamine receptor D2 expressed in CHO-K1 cells; type: cell-based
[2] = biological target: T1, D(2) dopamine receptor; assay: In vitro binding affinity is the ability to displace [3H]spiperone from human Dopamine receptor D2 expressed in CHO-K1 cells; type: cell-based
[3] = biological target: T2, D(3) dopamine receptor (Homo sapiens, UniProt P35462); assay: In vitro binding affinity is the ability to displace [3H]spiperone from human Dopamine receptor D3 expressed in CHO-K1 cells.; type: cell-based
T2 sequence (P35462 whole entry): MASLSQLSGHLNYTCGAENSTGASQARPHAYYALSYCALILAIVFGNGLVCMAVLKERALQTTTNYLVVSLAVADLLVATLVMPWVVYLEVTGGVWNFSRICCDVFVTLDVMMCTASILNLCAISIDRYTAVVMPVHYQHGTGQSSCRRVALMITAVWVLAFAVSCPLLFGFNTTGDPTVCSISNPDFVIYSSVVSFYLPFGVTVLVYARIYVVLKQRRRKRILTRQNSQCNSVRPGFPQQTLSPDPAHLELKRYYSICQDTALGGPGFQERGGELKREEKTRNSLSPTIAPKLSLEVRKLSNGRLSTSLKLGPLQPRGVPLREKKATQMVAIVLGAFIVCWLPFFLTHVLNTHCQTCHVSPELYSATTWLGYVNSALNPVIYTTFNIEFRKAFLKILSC

[4] = system: Mus musculus; assay: Inhibition of locomotor activity(LMA) in mouse after ip administration of the compound.; type: functional
How it was run: (§1)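 Mice given compound ip, then tested immediately for 1 h in darkened cylindrical photobeam chambers. Activity expressed as percent inhibition relative to vehicle-treated animals.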

[5] = system: Rattus norvegicus; assay: Percent reversal of the increase on DOPA levels in the striatum of GBL-treated rats administered ip with 10 mg/kg of compound.; type: functional; details: route intraperitoneal
How it was run: (§2)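 Male Long-Evans rats received compound 1 h before sacrifice. GBL (750 mg/kg ip) and the decarboxylase inhibitor NSD 1015 (100 mg/kg ip) were given 30 min before sacrifice. Striatal DOPA was measured by HPLC with electrochemical detection. Result reported as percent reversal of the GBL-induced DOPA increase, n = 4.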

[6] = biological target: T2, D(3) dopamine receptor; assay: In vitro binding affinity is the ability to displace [3H]spiperone from human Dopamine receptor D3 expressed in CHO-K1 cells; type: cell-based
How it was run: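 CHO-K1 cells stably expressing human D3 receptor, grown in F-12 medium with 10% fetal bovine serum under humidified 5% CO2/95% air.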

[7] = system: Mus musculus; assay: Inhibition of locomotor activity(LMA) in mouse after ip administration of the compound; type: functional; how it was run: as §1
[8] = system: Rattus norvegicus; assay: Percent reversal of the increase on DOPA levels in the striatum of GBL-treated rats administered ip with 10 mg/kg of compound; type: functional; details: route intraperitoneal; how it was run: as §2
[9] = system: Rattus norvegicus; assay: Inhibition of locomotor activity(LMA) in rat after sc administration of the compound.
[10] = system: Rattus norvegicus; assay: as above; remark: listed apart in the source

T1 sequence (P14416 whole entry): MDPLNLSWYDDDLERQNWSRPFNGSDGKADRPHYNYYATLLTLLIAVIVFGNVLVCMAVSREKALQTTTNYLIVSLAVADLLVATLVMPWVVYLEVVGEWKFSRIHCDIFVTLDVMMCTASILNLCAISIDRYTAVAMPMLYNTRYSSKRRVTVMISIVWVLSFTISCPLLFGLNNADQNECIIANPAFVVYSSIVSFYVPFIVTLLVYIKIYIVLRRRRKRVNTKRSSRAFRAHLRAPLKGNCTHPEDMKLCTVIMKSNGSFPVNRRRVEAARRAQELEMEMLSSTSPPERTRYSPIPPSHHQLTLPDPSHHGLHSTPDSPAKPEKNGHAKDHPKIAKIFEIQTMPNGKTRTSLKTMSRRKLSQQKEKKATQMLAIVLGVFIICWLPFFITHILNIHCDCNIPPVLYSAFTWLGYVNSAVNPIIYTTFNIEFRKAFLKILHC

SMILES | Ki [1] | Ki [2] | Ki [6] | Ki [3] | ED50 [4] | Decrease [5] | ED50 [7] | Decrease [8] | ED50 [9] | Inhibition [10]
CCCN(CCC)C1CCc2nc(N)sc2C1 (centres undefined) | 57 nM | 462 nM | 1.9 nM | – | – | – | > 30 mg/kg | 88% | – | –
CCCN(CCC)C1CCc2cc(OC)ccc2C1 (centres undefined) | 3940 nM | > 10000 nM | – | 366 nM | – | – | – | – | – | –
CCCN(CCC)C1CCc2nc(N)ccc2C1 (centres undefined) | 5 nM | 17.1 nM | – | 0.87 nM | 0.25 mg/kg | 86% | – | – | 0.05 mg/kg | –
CCCN(CCC)C1CCc2c(O)cccc2C1 (centres undefined) [5-OH-DPAT] | – | – | – | – | 0.01 mg/kg | 70% | – | – | 0.004 mg/kg | –

Further lines, with some results ahead:

Ki [1] | Ki [2] | Ki [6] | SMILES | Ki [3] | ED50 [4] | Decrease [5] | ED50 [7] | Decrease [8] | ED50 [9] | Inhibition [10]
1200 nM | > 3330 nM | – | CCCN(CCC)C1CCc2nc(OC)ccc2C1 (centres undefined) | 158 nM | > 30 mg/kg | 62% | – | – | – | –
466 nM | 272 nM | – | CCCN(CCC)C1CCc2ncccc2C1 (centres undefined) | 4.97 nM | 0.08 mg/kg | 86% | – | – | 0.01 mg/kg | –
523 nM | > 3330 nM | 36 nM | CCCN(CCC)C1CCc2n[nH]cc2C1 (centres undefined) | – | 0.64 mg/kg | 91% | – | – | – | 45%
